Here are results for four compounds from ChEMBL document CHEMBL3120138, “Glucocorticoid receptor modulators informed by crystallography lead to a new rationale for receptor selectivity, function, and implications for structure-based design” (J Med Chem, 2014).

Series [1] deals with T1, Mineralocorticoid receptor (Homo sapiens, UniProt P08235).
T1 sequence (P08235 whole entry): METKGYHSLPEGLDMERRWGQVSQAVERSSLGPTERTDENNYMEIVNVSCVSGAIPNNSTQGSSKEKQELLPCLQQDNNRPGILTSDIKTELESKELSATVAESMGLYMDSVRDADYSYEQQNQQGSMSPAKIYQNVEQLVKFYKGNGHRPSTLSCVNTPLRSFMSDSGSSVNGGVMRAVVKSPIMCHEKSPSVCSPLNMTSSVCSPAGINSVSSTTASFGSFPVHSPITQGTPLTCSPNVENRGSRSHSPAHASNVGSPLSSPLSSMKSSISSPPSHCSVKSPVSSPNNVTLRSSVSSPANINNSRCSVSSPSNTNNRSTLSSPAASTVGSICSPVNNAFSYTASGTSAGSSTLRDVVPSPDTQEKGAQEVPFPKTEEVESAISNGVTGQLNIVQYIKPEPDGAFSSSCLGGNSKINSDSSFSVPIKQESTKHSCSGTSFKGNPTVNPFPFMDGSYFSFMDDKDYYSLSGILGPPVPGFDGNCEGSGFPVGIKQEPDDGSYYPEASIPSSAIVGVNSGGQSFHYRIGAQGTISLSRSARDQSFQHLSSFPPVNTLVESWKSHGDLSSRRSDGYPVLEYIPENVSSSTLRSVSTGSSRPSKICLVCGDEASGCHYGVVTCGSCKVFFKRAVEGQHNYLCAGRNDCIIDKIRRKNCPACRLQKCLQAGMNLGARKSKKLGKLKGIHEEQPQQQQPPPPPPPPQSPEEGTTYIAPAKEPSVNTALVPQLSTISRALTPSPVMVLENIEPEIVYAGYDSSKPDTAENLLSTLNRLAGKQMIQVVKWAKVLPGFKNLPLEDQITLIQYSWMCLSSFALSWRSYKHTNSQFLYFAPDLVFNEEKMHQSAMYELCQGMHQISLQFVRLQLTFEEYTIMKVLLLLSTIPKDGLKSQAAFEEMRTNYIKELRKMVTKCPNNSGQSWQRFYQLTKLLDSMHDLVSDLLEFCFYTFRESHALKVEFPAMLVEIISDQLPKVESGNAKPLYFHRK
As to the kind of experiment: Displacement of [3H]-aldosterone from human mineralocorticoid receptor expressed in HEK293 cells. Type of series: cell-based. The method in brief:
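Competition binding used lysates of HEK293 cells overexpressing the human receptor. The tracer was ³H-aldosterone for MR and ³H-methyltrienolone for PR. Competitor was tested from 0.01 nM to 10 μM. IC50 was converted to Ki by Cheng–Prusoff. Values are means of at least three experiments, each run in triplicate.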
For orientation: Loss of bound radioactivity is the signal in a displacement assay; it reports binding, not function.

Series [2] in a line: Clearance in Sprague-Dawley rat at 3 mg/kg, iv. The series is classed as ADME, organism-based. Also on record: dose 3 mg/kg, route intravenous. Conditions: in vivo. The method in brief:
(§1)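 Cannulated male Sprague-Dawley rats, fasted overnight, given a single 3 mpk dose at t = 0. The iv vehicle was 20% microemulsion/80% DI water and the po vehicle CMC/tween in DI water. Plasma was analysed for parent compound by LC/MS-MS, and exposure, half-life, Vd, clearance and bioavailability were calculated.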

Series [3] has as its target T2, Glucocorticoid receptor (Homo sapiens) (UniProt P04150).
T2 sequence (whole entry): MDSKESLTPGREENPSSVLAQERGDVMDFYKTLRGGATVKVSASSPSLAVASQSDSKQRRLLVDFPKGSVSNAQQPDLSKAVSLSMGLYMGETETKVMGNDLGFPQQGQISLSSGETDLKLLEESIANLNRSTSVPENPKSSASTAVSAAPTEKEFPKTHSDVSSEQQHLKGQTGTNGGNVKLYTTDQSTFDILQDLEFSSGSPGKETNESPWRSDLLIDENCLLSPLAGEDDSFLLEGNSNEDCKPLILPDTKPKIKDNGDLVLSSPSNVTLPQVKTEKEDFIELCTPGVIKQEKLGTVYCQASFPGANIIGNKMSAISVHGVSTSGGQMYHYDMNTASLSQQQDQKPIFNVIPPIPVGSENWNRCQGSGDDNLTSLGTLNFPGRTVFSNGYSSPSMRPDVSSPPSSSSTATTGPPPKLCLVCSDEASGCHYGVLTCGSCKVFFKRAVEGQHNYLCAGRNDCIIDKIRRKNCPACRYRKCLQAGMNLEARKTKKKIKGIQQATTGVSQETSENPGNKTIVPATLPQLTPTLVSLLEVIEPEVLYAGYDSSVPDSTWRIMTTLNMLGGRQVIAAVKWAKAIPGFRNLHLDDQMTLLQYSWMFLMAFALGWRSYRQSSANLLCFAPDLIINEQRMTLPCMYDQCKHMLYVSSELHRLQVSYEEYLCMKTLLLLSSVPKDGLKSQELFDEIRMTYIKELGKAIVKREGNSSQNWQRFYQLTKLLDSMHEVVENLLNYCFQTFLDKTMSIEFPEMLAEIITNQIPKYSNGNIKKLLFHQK
As to the kind of experiment: Transactivation of human glucocorticoid receptor expressed in HEK293 cells at 10 uM after 24 hrs by luciferase reporter gene assay relative to control. Type of series: cell-based. The method in brief: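 HEK293 cells were transfected in DMEM with 5% charcoal-stripped FBS, using a CMV-hGR plasmid and a luciferase reporter driven by 2×GRE plus the TK promoter. After overnight incubation, cells were replated and exposed to compound for 24 h, then lysed for luciferase readout.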
Background: In a reporter assay the amount or activity of a reporter protein is the signal.

Series [4] relates to Rattus norvegicus. Description: Antiinflammatory activity in Lewis rat collagen-induced arthritis model assessed as reduction of bone resorption at 30 mg/kg, po administered for 15 days. The series is classed as functional, organism-based. Also on record: dose 30 mg/kg. The method in brief: (§2)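 Female Lewis rats received collagen injected at the tail base, and disease developed over 14 d. Responding rats (groups of n = 10) were then dosed orally once daily for the next 15 d. Ankle/paw diameter was measured throughout the live phase and summarised as AUC. Hindpaw histology was scored blind from 0 (normal) to 5 (vehicle-level). Statistics used Student's t test vs vehicle, p < 0.01.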

Series [5] has as its system Rattus norvegicus. As to the kind of experiment: Antiinflammatory activity in Lewis rat collagen-induced arthritis model assessed as reduction of joint inflammation at 30 mg/kg, po administered for 15 days. Further details: dose 30 mg/kg. Type of series: functional, organism-based. The method in brief: as §2
Series [6] is described as follows: AUC in Sprague-Dawley rat at 3 mg/kg, iv. Type of series: ADME, organism-based. Further details: dose 3 mg/kg, route intravenous. Conditions: plasma. The method in brief: as §1
The nature of series [7]: Tmax in Lewis rat collagen-induced arthritis model at 3 to 30 mg/kg, po after 15 days. The series is classed as ADME, organism-based. Conditions: in vivo. Further details: dose 3-30 mg/kg, route oral.
The nature of series [8]: AUC in Sprague-Dawley rat at 3 mg/kg, po. As to conditions: plasma. Type of series: ADME, organism-based. Also on record: dose 3 mg/kg, route oral. The method in brief: as §1
Series [9] in a line: Antiinflammatory activity in PMA-differentiated human U937 cells assessed as inhibition of LPS-induced TNFalpha production incubated for 60 mins prior to LPS challenge measured after 24 hrs. The series is classed as functional, cell-based. Conditions: U-937. The method in brief: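 U-937 cells (100 000/well) were differentiated with 20 nM PMA overnight at 37 °C, then refed with PMA-free medium. Cells were pretreated with compound for 60 min, then stimulated with LPS (stock 400 ng/mL) for 24 h at 37 °C. Secreted TNFα was measured by EIA/RIA. Ten-point half-log dilutions were used, each concentration in triplicate.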

A short description of series [10]: Half life in Lewis rat collagen-induced arthritis model at 3 to 30 mg/kg, po after 15 days. The series is classed as ADME, organism-based. Further details: dose 3-30 mg/kg, route oral. As to conditions: in vivo.
In series [11] the test system is Rattus norvegicus. Description: Antiinflammatory activity in po dosed Sprague-Dawley rat assessed as inhibition of carrageenan-induced paw edema incubated for 2 hrs prior to carrageenan challenge measured after 5 hrs […]. Type of series: functional.
In series [12] the test system is Rattus norvegicus. Description: Antiinflammatory activity in Lewis rat collagen-induced arthritis model assessed as reduction of pannus at 30 mg/kg, po administered for 15 days. Type of series: functional, organism-based. Also on record: dose 30 mg/kg. The method in brief: as §2

Active and inactive are the calls of the source. No cut-off for these calls is given here.

Usually Ki stands for a dissociation constant, usually derived from enzyme kinetics or from competition with a known ligand. Read a high Ki as lower affinity. The compound `CS(=O)(=O)Nc1cccc(C=C2c3ccccc3CCc3ccccc32)c1` came in with a Ki in series [1] of 2.48 nM.

In turn, `CC/C(=C1/c2ccccc2COc2ccccc21)c1cccc(NS(C)(=O)=O)c1` showed a Ki in [1] of 0.967 nM.

What is called clearance is the rate of elimination divided by the concentration. As a reminder, the AUC is concentration integrated over time. Low values mean less exposure, high ones more exposure. What is called Tmax is the time at which the peak concentration occurs. The term IC50 denotes the point on the concentration scale where inhibition reaches its midpoint. For orientation: half-life means how long it takes for the measured level to halve. In general, ED50 refers to the dose at which the effect has come halfway, by size or by number of responders. `CC/C(=C1\c2ccccc2OCc2cccc(OC)c21)c1cccc(NS(C)(=O)=O)c1`: the clearance in series [2] was determined as 56 mL/min/kg. Moreover, the Efficacy in series [3] is 53%. Also, the result with Rattus norvegicus [4], with Rattus norvegicus [5] and with Rattus norvegicus [12] was Active. The AUC was 1490 ng·h/mL in series [6] and 1300 ng·h/mL in [8]. In series [1], the affinity, expressed as Ki, was 6.1 nM. Moreover, the time to peak (Tmax) in [7] is 1 h. Also, the 50% inhibitory concentration (IC50) in [9] was 19.1 nM. This compound also had a half-life in series [10] of 1.4 h. The ED50 in the series with Rattus norvegicus [11] is 2.8 mg/kg.

As for `C/C(=C1/c2ccccc2COc2ccccc21)c1cccc(NS(C)(=O)=O)c1`, the affinity in series [1], expressed as Ki, was 0.342 nM.
